Assay results published in PMC3000965 (The Journal of Biological Chemistry, 2010).
pEC50: −log10 of the molar value. One block for each molecule: values may come before it.

Assays:
Purified Hela Hsp90 [1] = test: Dissociation of [3H]17-AAG from purified Hsp90; format: binding, human
[2] = test system: Hsp90 in SK-BR-3 cell lysate; test: Association of [3H]17-AAG to Hsp90 in SK-BR-3 lysate; format: binding, human; details: 4 °C, 10 μM 17-AAG
Hsp90 in SK-BR-3 lysates = test: Dissociation of [3H]17-AAG from Hsp90 in SK-BR-3 lysates; format: binding, human; details: 4 °C
Purified Hela Hsp90 [3] = test: Association of [3H]17-AAG to purified Hsp90; format: binding, human
[4] = test system: Hsp90 in H1650 tumor xenografts; test: Hsp90 occupancy in H1650 tumor xenografts; format: in vivo, mice; details: 100 mg/kg single dose
In short: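 Male athymic nude mice (6–8 weeks) carried flank xenografts from 1 × 10^7 H1650 cells. They received a single i.v. dose of test compound (100 mg/kg) and were sacrificed at time points from 1 to 48 h (n = 3; vehicle n = 2). Tumors were snap-frozen and powdered, and ~10 mg was homogenized in chilled binding buffer and clarified at 14,000 × g, 4 °C.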

RS4;11 cells = test: Cell growth inhibition; format: cell-based; details: Homo sapiens, RS4-11, 72 h, read-out: Cell growth inhibition (GI50)
In short: (§1)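 Cells grown in RPMI 1640 with 10% FBS at 37 °C, 5% CO2. Seeded at 10,000 cells/well, held 24 h, then exposed to increasing concentrations of test compound for 72 h. Viability read by CellTiter-Glo luminescence and normalized to DMSO vehicle control to give GI50.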

Akt = Akt client protein degradation by immunoblot in H1650 cells; format: cell-based, human; details: 10 μM (highest concentration tested), 6 h
In short: (§2)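 H1650 cells were exposed to increasing concentrations of test compound for 6 h. They were lysed in RIPA buffer with protease inhibitors, protein was measured by BCA, and samples were run on 4–12% Bis-Tris SDS-PAGE and transferred to PVDF. Blots were probed with client-specific antibodies and detected by ECL. Bands were normalized to actin, and the fraction degraded was computed by densitometry against untreated samples.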

Hsp90 in H1975 cells = test: Hsp90 occupancy in H1975 cells; format: cell-based, human; details: read-out: Hsp90 occupancy (EC50); H1975, 6 h incubation
In short: (§3)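 Cells were grown to 95% confluency and treated with test compound (0.01–10 μM) for 6 h at 37 °C. They were washed in cold PBS and lysed by freeze/thaw in binding buffer (20 mM Hepes pH 7.3, KCl, MgCl, EDTA, TCEP). Unbound drug was removed on prechilled spin columns. […], with total Hsp90 quantified by immunoblot against recombinant α/β standards. Average of two experiments.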

cRaf = cRaf client protein degradation by immunoblot in H1650 cells; format: cell-based, human; details: 10 μM (highest concentration tested), 6 h
In short: as §2

[5] = Plasma and tumor PK in H1650 tumor-bearing mice; format: in vivo
In short: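 Nude mice bearing H1650 xenografts received a single i.v. dose of test compound (100 mg/kg). Plasma and tumors were collected at time points from 1 to 48 h (n = 3). Tumors were homogenized in ice-cold, nitrogen-sparged 1:1 acetonitrile : 150 mM citrate/EDTA/ascorbate, pH 3, then filtered and diluted 1:1 in citrate buffer with 25 ng/ml deuterated internal standard. Parent compound and two active metabolites were quantified by LC-MS/MS.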

HER2 = HER2 client protein degradation by immunoblot in H1650 cells; format: cell-based, human
In short: as §2

mEGFR [6] = test: mEGFR client protein degradation by immunoblot in H1650 cells; format: cell-based, human; details: read-out: mEGFR degradation EC50, 6 h
In short: as §2

H1650 cells = test: Cell growth inhibition; format: cell-based; details: Homo sapiens, NCI-H1650, 72 h, read-out: Cell growth inhibition (GI50)
In short: as §1

H1975 cells = test: Cell growth inhibition; format: cell-based; details: Homo sapiens, NCI-H1975, 72 h, read-out: Cell growth inhibition (GI50)
In short: as §1

Hsp90 in SKOV-3 cells = test: Hsp90 occupancy in SKOV-3 cells; format: cell-based, human; details: read-out: Hsp90 occupancy (EC50); SKOV-3, 6 h incubation
In short: as §3

Hsp90 in H1650 cells = test: Hsp90 occupancy in H1650 cells; format: cell-based, human; details: read-out: Hsp90 occupancy (EC50); H1650, 6 h incubation
In short: as §3

Hsp90 in RS4;11 cells = test: Hsp90 occupancy in RS4; format: cell-based, human; details: read-out: Hsp90 occupancy (EC50); RS4;11, 6 h incubation
In short: as §3

mEGFR [7] = test: mEGFR protein degradation in H1650 tumor xenografts; format: in vivo, mice; details: 100 mg/kg single dose
In short: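 Nude mice bearing H1650 flank xenografts received a single i.v. dose of test compound (100 mg/kg). They were sacrificed at time points from 1 to 48 h post dose (n = 3; vehicle n = 2). Tumors were snap-frozen in liquid nitrogen, stored at −80 °C, and EGFR protein levels in tumor tissue were assessed by immunoblot. Data are averages ± S.D.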

SKOV-3 cells = test: Cell growth inhibition; format: cell-based; details: Homo sapiens, SK-OV-3, 72 h, read-out: Cell growth inhibition (GI50)
In short: as §1

Hsp90 = details: cited from earlier work

time at which drug binding reached equilibrium (Purified Hela Hsp90 [3]; 4 °C, 10 μM 17-AAG): ≤ 40 min
Compound: C=CCNC1=C2C[C@@H](C)C[C@H](OC)[C@H](O)[C@@H](C)/C=C(\C)[C@H](OC(N)=O)[C@@H](OC)/C=C\C=C(/C)C(=O)NC(=CC1=O)C2=O [17-AAG, 17-allylamino-17-demethoxygeldanamycin]
dissociation t½ (Purified Hela Hsp90 [1]; 4 °C): 1680 min | dissociation half-life (Purified Hela Hsp90 [1]; 37 °C): 8 min | time at which drug binding reached equilibrium [2]: ≤ 130 min | association t½ ([2]; ∼100 nM Hsp90 in lysate): 19 min | dissociation half-life (Hsp90 in SK-BR-3 lysates): 36 h | rate of dissociation slower than rate of association (Purified Hela Hsp90 [3]; 10 μM 17-AAG at 4 °C): ~100 fold | association t½ (Purified Hela Hsp90 [3]; 4 °C, 10 μM 17-AAG, 100 nM Hsp90): 6 min

GI50 (RS4;11 cells): 2000 nM | pEC50 (Hsp90 in H1975 cells): 7.13 | IPI-504 and its metabolites in plasma ([5]; 24 h post dose, plasma): barely detectable | IPI-504 and its metabolites in tumors ([5]; 36 h post dose, 100 mg/kg, tumor): high concentrations | tumor PK concentrations of IPI-504 ([5]; at 24 to 48 h, tumor): ~1 µM | pEC50 (HER2; read-out: HER2 degradation EC50, 6 h): 7.96 | pEC50 (mEGFR [6]): 6.67 | GI50 (H1650 cells): 37 nM | GI50 (H1975 cells): 51 nM | pEC50 (Hsp90 in SKOV-3 cells): 7.36 | pEC50 (Hsp90 in H1650 cells): 7.52 | pEC50 (Hsp90 in RS4;11 cells): 6.19 | GI50 (SKOV-3 cells): 52 nM
Compound: C=CCNc1c(O)cc2c(O)c1C[C@@H](C)C[C@H](OC)[C@H](O)[C@@H](C)/C=C(\C)[C@H](OC(N)=O)[C@@H](OC)/C=C\C=C(/C)C(=O)N2 [IPI-504]
time by which Hsp90 occupancy declined to background levels [4]: ≤ 48 h | time up to which significant Hsp90 occupancy was observed [4]: up to 12 h | Akt maximal degradation (Akt): ≤ 54% | cRaf maximal degradation (cRaf): ≤ 42% | HER2 degraded (HER2; 30 nM IPI-504, 6 h): > 90% | time after which mEGFR protein degradation was observed (mEGFR [7]): 2 h | time of re-emergence of mEGFR protein expression (mEGFR [7]): 24 h | affinity for Hsp90 higher than 17-AAG (Hsp90): 50 fold
